Series [1] concerns Candida albicans. The experiment in a line: Ratio of MIC in presence of 10% FBS to MIC in absence of 10% FBS for Candida albicans ATCC 10231. The series is classed as functional. The method, boiled down: (§1)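 MIC broth dilution run in parallel in RPMI 1640 with or without 10% fetal bovine serum against C. albicans ATCC 10231, C. parapsilosis ATCC 22019 and A. nidulans ATCC 38163.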

For series [2], the system named is Aspergillus nidulans. Nature of the series: Ratio of MIC in presence of 10% FBS to MIC in absence of 10% FBS for Aspergillus nidulans ATCC 38163. It counts as functional. The gist of the method:
as §1

The subject of series [3] is Candida albicans. Nature of the series: Antifungal activity against itraconazole and fluconazole resistant Candida albicans ATCC MYA-1003 after 48 hrs by broth dilution method. It counts as functional. Conditions: Candida albicans, ATCC MYA-1003, 48 h. The gist of the method:
(§2)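 CLSI M27-A3 broth microdilution with minor modifications. Overnight YPD culture grown at 35 °C, 200 rpm, adjusted to OD600 0.12, diluted in RPMI 1640 buffered to pH 7.0 with 0.165 M MOPS to a final 1–2 × 10^3 CFU/mL. Test compounds at 0.015–31.3 µg/mL, 48 h at 35 °C, DMSO <1.25%. […] Triplicate.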

Another series has as its system HEK293. The experiment in a line: Cytotoxicity against HEK293 cells up to 31 ug/ml after 24 hrs by resazurin-based fluorescence assay. The series is classed as cell-based. To be noted: human, hek293, 24 h. The gist of the method:
(§3)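 Cells grown in DMEM with 10% FBS at 37 °C, 5% CO2, and seeded at 10000 (HEK-293) or 3000 (BEAS-2B, A549) per well. After 16 h, exposed 24 h to 0.13–31 µg/mL final in medium with 0.1–0.4% DMSO. Resazurin added for 6–10 h; fluorescence read at 560/590 nm and survival normalized to DMSO control after background subtraction. Triton X-100 12.5% v/v positive control; duplicate.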
A general note: The colour change of resazurin is a common sign of viable cells or microbes.

Another series deals with Pichia kudriavzevii. Nature of the series: Antifungal activity against Candida krusei ATCC 6258 after 48 hrs by broth dilution method. The series is classed as functional. To be noted: Pichia kudriavzevii, ATCC 6258, 48 h. The gist of the method: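 Yeasts tested per CLSI M27-A3 with minor changes. An overnight YPD culture (35 °C, 200 rpm) was adjusted to OD600 0.12 and diluted in MOPS-buffered RPMI 1640 (pH 7.0) to a final 1–2 × 10^3 CFU/mL. Compounds 0.015–31.3 µg/mL, DMSO <1.25%.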
In general terms: Dilution methods test growth across graded concentrations, often in twofold steps.

Series [4] is described as follows: Aqueous solubility of the compound. It counts as physicochemical. To be noted: buffer.
In series [5] the test system is Aspergillus nidulans. The experiment in a line: Antifungal activity against Aspergillus nidulans ATCC 38163 after 48 hrs by broth dilution method. It counts as functional. To be noted: Aspergillus nidulans, ATCC 38163, 48 h. The method, boiled down: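 A. nidulans run per CLSI M38-A2. PDA spores were filtered through glass wool and counted by hemocytometer. Test range 0.03–31.3 µg/mL in MOPS-buffered RPMI 1640 (pH 7.0), final 5 × 10^5 CFU/mL.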

Series [6] has as its system Candida parapsilosis. The experiment in a line: Ratio of MIC in presence of 10% FBS to MIC in absence of 10% FBS for Candida parapsilosis ATCC 22019. The series is classed as functional. The gist of the method: as §1
A further series has as its system BEAS-2B. The experiment in a line: Cytotoxicity against human BEAS2B cells up to 31 ug/ml after 24 hrs by resazurin-based fluorescence assay. It counts as cell-based. The method, boiled down: as §3
The next series has as its system Nakaseomyces glabratus. The experiment in a line: Antifungal activity against Candida glabrata ATCC 2001 after 48 hrs by broth dilution method. It counts as functional, CBS 138. To be noted: Nakaseomyces glabratus, CBS 138, 48 h.
For another series, the system named is A549. Nature of the series: Cytotoxicity against human A549 cells up to 31 ug/ml after 24 hrs by resazurin-based fluorescence assay. The series is classed as cell-based. To be noted: a549, 24 h. The gist of the method:
as §3

The subject of series [7] is Candida albicans. Nature of the series: Antifungal activity against itraconazole and fluconazole susceptible Candida albicans ATCC MYA-2876 after 48 hrs by broth dilution method. The series is classed as functional. Conditions: Candida albicans, ATCC MYA-2876, 48 h.
In series [8] the test system is Candida albicans. The experiment in a line: Antifungal activity against itraconazole and fluconazole resistant Candida albicans ATCC 90819 after 48 hrs by broth dilution method. The series is classed as functional. To be noted: Candida albicans, ATCC 90819, 48 h. The method, boiled down: as §2
The test system of series [9] is Candida albicans. Nature of the series: Antibiofilm activity against voriconazole resistant Candida albicans ATCC 64124 sessile cells incubated for 24 hrs by XTT reduction assay. Conditions: ATCC 64124, 24 h. It counts as functional. The gist of the method: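 Strain B grown overnight in YPD broth at 35 °C, diluted to OD600 0.1 (~10^6 CFU/mL), then grown statically for 24 h at 37 °C to form biofilm. Washed with PBS, then drug in RPMI 1640 at 0.12–62.5 µg/mL for 24 h at 37 °C. Read-out: XTT 0.5 mg/mL with menadione 1 µM, 2 h, A490. SMIC50/SMIC80 are 50%/80% decreases versus drug-free biofilm. Duplicate.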

Series [10] deals with Candida albicans. The experiment in a line: Antifungal activity against Candida albicans ATCC 10231 after 48 hrs in the presence of 10% FBS by broth dilution method. The series is classed as functional. To be noted: ATCC 10231, 48 h.
Series [11] relates to Candida parapsilosis. Nature of the series: Antifungal activity against Candida parapsilosis ATCC 22019 after 48 hrs by broth dilution method. The series is classed as functional. Conditions: Lodderomyces parapsilosis, ATCC 22019, 48 h.
Series [12] concerns Candida albicans. The experiment in a line: Antifungal activity against itraconazole and fluconazole susceptible Candida albicans ATCC MYA-2310 after 48 hrs by broth dilution method. It counts as functional. To be noted: Candida albicans, ATCC MYA-2310, 48 h.
Another series relates to Aspergillus terreus. The experiment in a line: Antifungal activity against Aspergillus terreus ATCC MYA-3633 after 48 hrs by broth dilution method. Conditions: Aspergillus terreus, ATCC MYA-3633, 48 h. It counts as functional. The gist of the method: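 Molds tested per CLSI M38-A2. Spores were harvested from sporulating PDA cultures by filtering through glass wool and counted on a hemocytometer. Serial dilutions (0.03–31.3 µg/mL) were made in RPMI 1640 buffered to pH 7.0 with 0.165 M MOPS, final inoculum 5 × 10^5 CFU/mL.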

The nature of series [13]: Solubility of the compound in DMSO. It counts as physicochemical.
Series [14] concerns Candida albicans. Nature of the series: Antifungal activity against Candida albicans ATCC 10231 after 48 hrs by broth dilution method. The series is classed as functional. To be noted: ATCC 10231, 48 h.
Series [15] relates to Candida albicans. Nature of the series: Antifungal activity against itraconazole and fluconazole resistant Candida albicans ATCC MYA-1237 after 48 hrs by broth dilution method. It counts as functional. To be noted: Candida albicans, ATCC MYA-1237, 48 h. The gist of the method:
as §2

Series [16] has as its system Candida albicans. Nature of the series: Ratio of MIC80 for voriconazole resistant Candida albicans ATCC 64124 sessile cells to MIC for voriconazole resistant Candida albicans ATCC 64124. The series is classed as functional.
The subject of series [17] is Candida albicans. Nature of the series: Antifungal activity against Candida albicans ATCC 64124 after 48 hrs by broth dilution method. The series is classed as functional. Conditions: Candida albicans, ATCC 64124, 48 h. The method, boiled down: as §2
The test system of a further series is Aspergillus flavus. The experiment in a line: Antifungal activity against Aspergillus flavus ATCC MYA-3631 after 48 hrs by broth dilution method. It counts as functional. Conditions: ATCC MYA-3631, 48 h.
Series [18] deals with Candida parapsilosis. The experiment in a line: Antifungal activity against Candida parapsilosis ATCC 22019 after 48 hrs in the presence of 10% FBS by broth dilution method. It counts as functional. Conditions: Lodderomyces parapsilosis, ATCC 22019, 48 h.
For series [19], the system named is Aspergillus nidulans. The experiment in a line: Antifungal activity against Aspergillus nidulans ATCC 38163 after 48 hrs in the presence of 10% FBS by broth dilution method. It counts as functional. To be noted: ATCC 38163, 48 h.

In brackets after ≈: the same amount, converted by molar mass.

With `CCCCCCCCCCCCN1CCNCC1`, the Ratio with Candida albicans [1] is 2 - 8; in the series with Aspergillus nidulans [2], 2 - 8; in the series on Candida parapsilosis [6], 2 - 8; with Candida albicans [16], 1 - 4. Besides, the MIC (usually the smallest concentration in the dilution series that meets the test's criterion for growth inhibition) in the series with Candida albicans [3] worked out at 15.3 µM (≈ 3.89 µg/mL); against Pichia kudriavzevii, 7.7 µM (≈ 1.96 µg/mL); against Aspergillus nidulans [5] it was 7.7 µM (≈ 1.96 µg/mL); against Nakaseomyces glabratus, 7.7 µM (≈ 1.96 µg/mL); in the series on Candida albicans [7], 15.3 µM (≈ 3.89 µg/mL); with Candida albicans [8], 30.7 µM (≈ 7.81 µg/mL). For the same compound, the MIC in the series with Candida albicans [10] came to 3.9 µg/mL; against Candida parapsilosis [11], 7.7 µM (≈ 1.96 µg/mL); with Candida albicans [12], 15.3 µM (≈ 3.89 µg/mL); with Aspergillus terreus, 30.7 µM (≈ 7.81 µg/mL); with Candida albicans [14], 7.7 µM (≈ 1.96 µg/mL); against Candida albicans [15] it was 15.3 µM (≈ 3.89 µg/mL). Moreover, the figures for the MIC against Candida albicans [17] and against Aspergillus flavus were 30.7 µM (≈ 7.81 µg/mL) and 15.3 µM (≈ 3.89 µg/mL), respectively. The Activity entry with HEK293, in the series with BEAS-2B and in the series on A549 was “Toxic” in each case. In addition, the solubility result in series [4] and in series [13] was “Soluble” in each case. The MIC50 in the series on Candida albicans [9] is 7.8 µg/mL (≈ 30.7 µM). Besides, the MIC80 against Candida albicans [9] amounted to 31.3 µg/mL (≈ 123 µM).

`CCCCCCCCCCN1CCN(CC(O)(Cn2cncn2)c2ccc(Cl)cc2Cl)CC1` (stereo not drawn): the minimal inhibitory concentration (MIC) with Pichia kudriavzevii turned out to be 3.9 µM (≈ 1.94 µg/mL); in the series with Aspergillus nidulans [5], 7.9 µM (≈ 3.92 µg/mL); in the series on Candida parapsilosis [18], 0.24 µg/mL; against Nakaseomyces glabratus, 2 µM (≈ 0.993 µg/mL); against Candida albicans [8], 7.9 µM (≈ 3.92 µg/mL); in the series with Candida albicans [10], 1.95 µg/mL. Also, the MIC against Candida parapsilosis [11] amounted to 0.48 µM (≈ 0.238 µg/mL); in the series with Aspergillus terreus, 7.9 µM (≈ 3.92 µg/mL); in the series with Aspergillus nidulans [19] it was 3.9 µg/mL; against Candida albicans [14], 3.9 µM (≈ 1.94 µg/mL); in the series on Aspergillus flavus, 7.9 µM (≈ 3.92 µg/mL). The solubility result in series [4] and in [13] was “Soluble” each time. In the series on Candida albicans [9], this compound gave an MIC50 of 15.6 µg/mL (≈ 31.4 µM). In addition, in the series with Candida albicans [9], the MIC80 was determined as 31.3 µg/mL (≈ 63 µM). Further, in the series on Candida albicans [16], the Ratio is 1 - 2.

Take `C[C@@H]1[C@H](O)[C@@H](C)/C=C/C=C/C=C/C=C/C=C/C=C/C=C/[C@H](O[C@@H]2O[C@H](C)[C@@H](O)[C@H](N)[C@@H]2O)C[C@@H]2O[C@](O)(C[C@@H](O)C[C@@H](O)[C@H](O)CC[C@@H](O)C[C@@H](O)CC(=O)O[C@H]1C)C[C@H](O)[C@H]2C(=O)O` [AMPHOTERICIN B]: the minimum inhibitory concentration (MIC) in the series with Candida albicans [8] came to 1.1 µM (≈ 1.02 µg/mL); in the series on Candida albicans [10] it was 7.8 µg/mL.

In the case of `CCCCCCCCCCCCCN1CCNCC1`, the MIC against Candida albicans [3] was 7.2 µM (≈ 1.93 µg/mL); in the series on Pichia kudriavzevii, 3.6 µM (≈ 0.967 µg/mL); with Aspergillus nidulans [5], 3.6 µM (≈ 0.967 µg/mL); against Nakaseomyces glabratus, 1.8 µM (≈ 0.483 µg/mL); in the series on Candida albicans [7] it was 7.2 µM (≈ 1.93 µg/mL); against Candida albicans [8] it was 3.6 µM (≈ 0.967 µg/mL). The MIC in the series on Candida parapsilosis [11] was determined as 7.2 µM (≈ 1.93 µg/mL); in the series with Candida albicans [12] it was 7.2 µM (≈ 1.93 µg/mL); against Aspergillus terreus, 7.2 µM (≈ 1.93 µg/mL); in the series with Candida albicans [14], 3.6 µM (≈ 0.967 µg/mL); against Candida albicans [15], 7.2 µM (≈ 1.93 µg/mL); against Candida albicans [17] it was 3.6 µM (≈ 0.967 µg/mL). In addition, the minimum inhibitory concentration (MIC) against Aspergillus flavus is 7.2 µM (≈ 1.93 µg/mL). The solubility result in series [4] and in [13] was “Soluble” each time.

The values are drawn from ChEMBL document CHEMBL4024783, “Alkylated Piperazines and Piperazine-Azole Hybrids as Antifungal Agents” (J Med Chem, 2018).
